Measurements published in PMC4887080 (Journal of nuclear medicine : official publication, Society …, 2016).

Key:
[1] = tested on: VLA-4-positive 5TGM1-GFP murine myeloma cells; test: Flow cytometry binding of LLP2A-Cy5 to 5TGM1-GFP cells; type: cell-based, mouse; settings: coincubated at similar concentrations, P < 0.05
[2] = tested on: human MM cell lines H929, RPMI-8226, OPM2; test: Flow cytometry binding of LLP2A-Cy5 to human MM cell lines; type: cell-based
[3] = Human radiation dose estimates extrapolated from mouse biodistribution; type: in vivo, BALB/c mice, scaled to adult human male model
Summary of the method: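 64Cu tracer biodistribution in normal BALB/c mice given 0.78 MBq. Organs were collected at 1, 2, 4, 12, 24 and 48 h, and %ID/g was decay-corrected. A final group was housed in metabolic cages to collect urine and feces. Organ residence times (2-h void; 1-h void scenario also run) were scaled to human organ weight for the adult male model. Maximum injection assumes a 50 mGy bladder-wall limit. Mean ± SD.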

[4] = type: in vivo, BALB/c mice
Summary of the method: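 BALB/c mice received 0.78 MBq of 64Cu tracer, with sampling at 1, 2, 4, 12, 24 and 48 h. The last group was kept in metabolic cages to collect excreted urine and feces. Time–activity curves for urine excretion and blood clearance were built as percentage injected activity. Urine residence time used a 1-h void assumption.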

[5] = target: T1, VLA-4 (Mus musculus, UniProt P09055+Q00651); type: in vivo, KaLwRij mouse
T1 sequence (Q00651 40-1039 limits assumed): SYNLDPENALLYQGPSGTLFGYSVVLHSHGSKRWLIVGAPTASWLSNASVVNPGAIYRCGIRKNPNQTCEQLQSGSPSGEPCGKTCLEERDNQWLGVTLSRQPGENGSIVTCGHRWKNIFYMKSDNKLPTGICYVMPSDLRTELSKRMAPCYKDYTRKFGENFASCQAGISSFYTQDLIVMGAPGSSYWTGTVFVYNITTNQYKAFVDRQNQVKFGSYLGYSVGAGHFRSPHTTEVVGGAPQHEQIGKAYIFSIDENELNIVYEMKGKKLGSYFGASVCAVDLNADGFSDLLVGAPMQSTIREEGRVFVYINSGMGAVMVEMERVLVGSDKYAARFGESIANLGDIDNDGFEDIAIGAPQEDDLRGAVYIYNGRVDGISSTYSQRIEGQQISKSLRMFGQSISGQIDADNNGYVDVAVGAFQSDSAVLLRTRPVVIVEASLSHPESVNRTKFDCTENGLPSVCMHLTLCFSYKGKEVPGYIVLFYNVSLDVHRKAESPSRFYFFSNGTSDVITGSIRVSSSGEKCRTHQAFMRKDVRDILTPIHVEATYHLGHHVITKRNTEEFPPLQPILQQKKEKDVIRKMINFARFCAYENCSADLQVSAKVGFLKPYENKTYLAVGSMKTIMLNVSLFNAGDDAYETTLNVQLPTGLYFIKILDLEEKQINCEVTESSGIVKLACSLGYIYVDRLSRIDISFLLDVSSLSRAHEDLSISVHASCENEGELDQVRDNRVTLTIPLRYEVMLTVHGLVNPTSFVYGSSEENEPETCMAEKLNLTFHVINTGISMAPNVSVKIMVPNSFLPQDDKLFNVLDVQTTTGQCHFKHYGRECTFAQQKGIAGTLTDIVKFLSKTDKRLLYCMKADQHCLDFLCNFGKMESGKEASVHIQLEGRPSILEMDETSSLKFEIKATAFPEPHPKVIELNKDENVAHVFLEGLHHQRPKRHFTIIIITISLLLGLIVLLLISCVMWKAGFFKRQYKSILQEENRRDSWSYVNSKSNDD
T1 sequence (P09055 21-798): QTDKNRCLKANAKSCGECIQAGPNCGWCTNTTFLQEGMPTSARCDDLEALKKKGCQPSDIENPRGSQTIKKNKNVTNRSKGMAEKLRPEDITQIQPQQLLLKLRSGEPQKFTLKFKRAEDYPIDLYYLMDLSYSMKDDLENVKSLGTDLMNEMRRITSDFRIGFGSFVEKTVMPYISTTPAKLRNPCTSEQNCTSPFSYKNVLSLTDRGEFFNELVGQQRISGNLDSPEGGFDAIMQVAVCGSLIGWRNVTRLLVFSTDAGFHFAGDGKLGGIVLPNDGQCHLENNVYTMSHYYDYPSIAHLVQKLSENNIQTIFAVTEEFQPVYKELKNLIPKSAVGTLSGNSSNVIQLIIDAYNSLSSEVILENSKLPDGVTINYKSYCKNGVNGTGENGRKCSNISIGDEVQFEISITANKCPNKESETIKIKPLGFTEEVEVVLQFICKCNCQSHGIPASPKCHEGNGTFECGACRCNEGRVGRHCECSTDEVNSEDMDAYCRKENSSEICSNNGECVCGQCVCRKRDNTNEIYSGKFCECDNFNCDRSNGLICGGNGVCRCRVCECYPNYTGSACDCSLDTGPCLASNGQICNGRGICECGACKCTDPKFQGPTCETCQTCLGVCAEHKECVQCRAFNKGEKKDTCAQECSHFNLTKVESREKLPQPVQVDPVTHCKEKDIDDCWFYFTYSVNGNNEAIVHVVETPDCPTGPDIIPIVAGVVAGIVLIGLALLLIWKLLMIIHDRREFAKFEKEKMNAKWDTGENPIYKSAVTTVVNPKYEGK

[6] = target: T1, VLA-4; test: PET uptake in tumor-free α4 -/- mice vs wild-type KaLwRij mice; type: in vivo; settings: tumor-free α4 -/- mice compared with age-matched wild-type KaLwRij mice

For `CCOCc1cc(OC)c(-c2ccc(C[C@H](NC(=O)c3c(F)cccc3F)C(=O)O)cc2)c(OC)c1` [firategrast], the “Effect of competitor on LLP2A-Cy5 cell binding” value [1] was “competitively inhibited”.
With `Cc1ccccc1NC(=O)Nc1ccc(CC(=O)N(C)[C@@H](CC(C)C)C(=O)NCC[C@H](NC(=O)[C@@H]2CCCN2S(=O)(=O)c2cc(Cl)cc(Cl)c2)C(=O)O)cc1` [BIO5192] the “Effect on LLP2A-Cy5 cell binding” value [2] was “blocked”.
With “^64Cu-CB-TE1A1P-PEG4-LLP2A [^64Cu-LLP2A]” the Bladder dose ([3]; 1-h bladder-voiding interval) was 0.094 mGy/MBq, the Red marrow dose ([3]; 1-h bladder-voiding interval) was 0.005 mGy/MBq and the “Human radiation dose estimate, urinary bladder wall (dose-limiting organ)” value ([3]; as stated in abstract and discussion, void interval not stated) was 0.200 mGy/MBq. The “Human radiation dose estimate, red marrow” value ([3]; as stated in abstract, void interval not stated) was 0.006 mGy/MBq, the Maximum injection ([3]; assuming maximum permissible dose of 50 mGy to the bladder wall) was 532 MBq and the “Urine excreted, expressed as residence time” value ([4]; 1-h void assumption) was 14.01 h. For the same molecule, the “Blood clearance half-life, fast component” value ([4]; dual-exponential fit of blood time-activity curve, mice) was 6 min, the “Residence time from area under the curve of urine data” value ([4]; urine collected in metabolic cages) was 14.46 h and the “Tumor uptake when coinjected with blocker” value ([5]; coinjected with a 200-fold excess of cold-LLP2A) was “reduced to the background levels”. For the same molecule, the Tumor uptake ([5]; subcutaneous 5TGM1-GFP model, i.v. injection of 0.48 MBq, PET at 24 h) was “excellent tumor uptake” and the “Uptake in the spleen of α4 -/- mice” value [6] was “negligible uptake”.
